Results published in ChEMBL document CHEMBL2380295, “Structure-activity studies on the side chain of a simplified analog of aplysiatoxin (aplog-1) with anti-proliferative activity” (Bioorg Med Chem, 2013).

How the values were obtained:
[1] = Cytotoxicity against human Raji cells assessed as cell viability at 10^-6 M; assay type: cell-based; conditions: read-out: Activity
[2] = Cytotoxicity against human Raji cells assessed as cell viability at 10^-7 M; assay type: cell-based; conditions: read-out: Activity
Human gammaherpesvirus 4 [3] = experiment: Induction of EBV-early antigen expressed in human Raji cells at 10^-6 M after 48 hrs by immunofluorescence assay relative to control; assay type: organism-based; conditions: human gammaherpesvirus 4, raji, 1 µM
How it was run: (§1)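 Raji B-lymphoblastoid cells (5 × 10^5/mL) in RPMI 1640 with 10% FBS, with 4 mM sodium n-butyrate as synergist and test compound at 10^-7 or 10^-6 M (final DMSO 0.4%). Incubated 48 h at 37 °C under 5% CO2. Smears were stained by indirect immunofluorescence using NPC patient serum and FITC anti-human IgG. At least 500 cells counted; % EA-positive recorded; n = 3, SEM.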

Human gammaherpesvirus 4 [4] = experiment: Induction of EBV-early antigen expressed in human Raji cells at 10^-7 M after 48 hrs by immunofluorescence assay relative to control; assay type: organism-based; conditions: human gammaherpesvirus 4, raji, 0.1 µM; how it was run: as §1
PC-3 = experiment: Growth inhibition of human PC3 cells after 48 hrs by sulforhodamine B assay; assay type: functional; conditions: PC-3, 48 h
How it was run: (§2)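 Yamori 39-line human cancer panel, NCI method with modifications. Cells plated in RPMI 1640 plus 5% FBS, attached overnight, then exposed 48 h to compound at 10^-8, 10^-7, 10^-6, 10^-5 and 10^-4 M. Sulforhodamine B staining read at 525 nm; % growth = 100[(T−T0)/(C−T0)] from duplicate-point averages, with T0 the time-zero absorbance. GI50 is the concentration giving 50.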

DU-145 = experiment: Growth inhibition of human DU145 cells after 48 hrs by sulforhodamine B assay; assay type: functional; conditions: DU-145, 48 h; how it was run: as §2
MKN-74 = experiment: Growth inhibition of human MKN74 cells after 48 hrs by sulforhodamine B assay; assay type: functional; conditions: MKN-74, 48 h; how it was run: as §2
MKN-28 = experiment: Growth inhibition of human MKN28 cells after 48 hrs by sulforhodamine B assay; assay type: functional; conditions: MKN-28, 48 h; how it was run: as §2
MKN-45 = experiment: Growth inhibition of human MKN45 cells after 48 hrs by sulforhodamine B assay; assay type: functional; conditions: MKN-45, 48 h; how it was run: as §2
MKN-7 = experiment: Growth inhibition of human MKN7 cells after 48 hrs by sulforhodamine B assay; assay type: functional; conditions: MKN-7, 48 h; how it was run: as §2
St-4 = experiment: Growth inhibition of human St-4 cells after 48 hrs by sulforhodamine B assay; assay type: functional; conditions: St-4, 48 h; how it was run: as §2
[5] = Growth inhibition of human MKN1 cells after 48 hrs by sulforhodamine B assay; assay type: functional; conditions: MKN-1, 48 h; how it was run: as §2
[6] = Growth inhibition of human RXF631L cells after 48 hrs by sulforhodamine B assay; assay type: functional; conditions: RXF 631, 48 h; how it was run: as §2
ACHN = experiment: Growth inhibition of human ACHN cells after 48 hrs by sulforhodamine B assay; assay type: functional; how it was run: as §2
OVCAR-8 = experiment: Growth inhibition of human OVCAR8 cells after 48 hrs by sulforhodamine B assay; assay type: functional; conditions: OVCAR-8, 48 h; how it was run: as §2
SK-OV-3 = experiment: Growth inhibition of human SKOV3 cells after 48 hrs by sulforhodamine B assay; assay type: functional; conditions: SK-OV-3, 48 h; how it was run: as §2
OVCAR-5 = experiment: Growth inhibition of human OVCAR5 cells after 48 hrs by sulforhodamine B assay; assay type: functional; conditions: OVCAR-5, 48 h; how it was run: as §2
OVCAR-3 = experiment: Growth inhibition of human OVCAR3 cells after 48 hrs by sulforhodamine B assay; assay type: functional; conditions: OVCAR-3, 48 h; how it was run: as §2
OVCAR-4 = experiment: Growth inhibition of human OVCAR4 cells after 48 hrs by sulforhodamine B assay; assay type: functional; conditions: OVCAR-4, 48 h; how it was run: as §2
DMS-114 = experiment: Growth inhibition of human DMS114 cells after 48 hrs by sulforhodamine B assay; assay type: functional; conditions: DMS-114, 48 h; how it was run: as §2
LOX IMVI = experiment: Growth inhibition of human LOXIMVI cells after 48 hrs by sulforhodamine B assay; assay type: functional; how it was run: as §2
A549 = experiment: Growth inhibition of human A549 cells after 48 hrs by sulforhodamine B assay; assay type: functional; conditions: A549, 48 h; how it was run: as §2
DMS-273 = experiment: Growth inhibition of human DMS273 cells after 48 hrs by sulforhodamine B assay; assay type: functional; conditions: DMS-273, 48 h; how it was run: as §2
NCI-H460 = experiment: Growth inhibition of human NCI-H460 cells after 48 hrs by sulforhodamine B assay; assay type: functional; conditions: NCI-H460, 48 h; how it was run: as §2
NCI-H226 = experiment: Growth inhibition of human NCI-H226 cells after 48 hrs by sulforhodamine B assay; assay type: functional; conditions: NCI-H226, 48 h; how it was run: as §2
NCI-H522 = experiment: Growth inhibition of human NCI-H522 cells after 48 hrs by sulforhodamine B assay; assay type: functional; conditions: NCI-H522, 48 h; how it was run: as §2
HCT-116 = experiment: Growth inhibition of human HCT116 cells after 48 hrs by sulforhodamine B assay; assay type: functional; conditions: HCT-116, 48 h; how it was run: as §2
NCI-H23 = experiment: Growth inhibition of human NCI-H23 cells after 48 hrs by sulforhodamine B assay; assay type: functional; conditions: NCI-H23, 48 h; how it was run: as §2
HCT-15 = experiment: Growth inhibition of human HCT15 cells after 48 hrs by sulforhodamine B assay; assay type: functional; conditions: HCT-15, 48 h; how it was run: as §2
KM12 = experiment: Growth inhibition of human KM12 cells after 48 hrs by sulforhodamine B assay; assay type: functional; conditions: KM12, 48 h; how it was run: as §2
HT-29 = experiment: Growth inhibition of human HT-29 cells after 48 hrs by sulforhodamine B assay; assay type: functional; conditions: HT-29, 48 h; how it was run: as §2
SNB-78 = experiment: Growth inhibition of human SNB78 cells after 48 hrs by sulforhodamine B assay; assay type: functional; conditions: SNB-78, 48 h; how it was run: as §2
[7] = Growth inhibition of human HCC2998 cells after 48 hrs by sulforhodamine B assay; assay type: functional; conditions: HCC 2998, 48 h; how it was run: as §2
SF-539 = experiment: Growth inhibition of human SF539 cells after 48 hrs by sulforhodamine B assay; assay type: functional; conditions: SF-539, 48 h; how it was run: as §2
SNB-75 = experiment: Growth inhibition of human SNB75 cells after 48 hrs by sulforhodamine B assay; assay type: functional; conditions: SNB-75, 48 h; how it was run: as §2
SF-295 = experiment: Growth inhibition of human SF295 cells after 48 hrs by sulforhodamine B assay; assay type: functional; conditions: SF-295, 48 h; how it was run: as §2
U-251 = experiment: Growth inhibition of human U251 cells after 48 hrs by sulforhodamine B assay; assay type: functional; conditions: U-251, 48 h; how it was run: as §2
SF-268 = experiment: Growth inhibition of human SF268 cells after 48 hrs by sulforhodamine B assay; assay type: functional; conditions: SF-268, 48 h; how it was run: as §2
MCF7 = experiment: Growth inhibition of human MCF7 cells after 48 hrs by sulforhodamine B assay; assay type: functional; conditions: MCF7, 48 h; how it was run: as §2
MDA-MB-231 = experiment: Growth inhibition of human MDA-MB-231 cells after 48 hrs by sulforhodamine B assay; assay type: functional; conditions: MDA-MB-231, 48 h; how it was run: as §2
[8] = Growth inhibition of human BSY1 cells after 48 hrs by sulforhodamine B assay; assay type: functional; conditions: BSY-1, 48 h; how it was run: as §2
[9] = Growth inhibition of human HBC5 cells after 48 hrs by sulforhodamine B assay; assay type: functional; conditions: HBC5, 48 h; how it was run: as §2
[10] = Growth inhibition of human HBC4 cells after 48 hrs by sulforhodamine B assay; assay type: functional; conditions: HBC4, 48 h; how it was run: as §2
[11] = Octanol-water partition coefficient, log P of the compound by HPLC analysis; assay type: physicochemical
How it was run: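 log P was estimated from HPLC retention, with column dead time measured using unretained formamide.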

[12] = target: T1, Protein kinase C delta type (Homo sapiens, UniProt Q05655); experiment: Inhibition of [3H]PDBu binding to PKCdelta-C1A domain peptide (unknown origin)
How it was run: (§3)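 Competitive [3H]PDBu binding used 14 or 40 nM PKCδ C1 peptide and 20 nM [3H]PDBu (19.6 Ci/mmol), in 50 mM Tris-maleate (pH 7.4 at 4 °C) with 50 µg/mL phosphatidylserine, 3 mg/mL bovine γ-globulin and varied inhibitor concentrations. IC50 was taken as 50% inhibition of specific binding. Ki was derived by the Sharkey–Blumberg method.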

[13] = target: T1, Protein kinase C delta type; experiment: Inhibition of [3H]PDBu binding to PKCdelta-C1B domain peptide (unknown origin); how it was run: as §3

T1 sequence (Q05655 whole entry, the tested form may be a part): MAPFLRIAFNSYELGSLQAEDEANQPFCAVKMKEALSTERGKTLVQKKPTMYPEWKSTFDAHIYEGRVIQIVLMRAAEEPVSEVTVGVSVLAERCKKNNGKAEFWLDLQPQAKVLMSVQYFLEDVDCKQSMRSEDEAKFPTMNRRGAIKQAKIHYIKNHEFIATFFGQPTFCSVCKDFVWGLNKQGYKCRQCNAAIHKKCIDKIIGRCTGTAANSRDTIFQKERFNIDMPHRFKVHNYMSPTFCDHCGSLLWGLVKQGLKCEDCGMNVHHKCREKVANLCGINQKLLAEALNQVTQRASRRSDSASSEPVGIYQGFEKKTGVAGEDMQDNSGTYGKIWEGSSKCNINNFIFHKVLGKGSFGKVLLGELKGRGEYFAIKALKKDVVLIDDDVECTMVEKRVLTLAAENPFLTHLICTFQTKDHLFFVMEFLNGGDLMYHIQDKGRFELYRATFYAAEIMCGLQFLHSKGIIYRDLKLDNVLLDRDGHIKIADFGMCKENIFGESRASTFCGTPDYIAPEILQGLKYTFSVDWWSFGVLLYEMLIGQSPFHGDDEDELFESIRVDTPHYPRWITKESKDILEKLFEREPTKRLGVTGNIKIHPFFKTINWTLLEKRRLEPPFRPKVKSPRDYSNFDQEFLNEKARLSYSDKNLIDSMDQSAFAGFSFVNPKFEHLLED

CC1(C)CC[C@@H]2CC(=O)O[C@@H](CO)CC(=O)O[C@@H]3C[C@@H](CCCCc4cc(O)c(Br)cc4Br)O[C@@]1(C3)O2
viability at 1 µM [1]: 40% | viability at 0.1 µM [2]: 40% | Activity (Human gammaherpesvirus 4 [3]): 2.1% | Activity (Human gammaherpesvirus 4 [4]): 2% | GI50 (PC-3): 3.89 µM | GI50 (DU-145): 11.2 µM | GI50 (MKN-74): 11 µM | GI50 (MKN-28): 8.32 µM | GI50 (MKN-45): 3.72 µM | GI50 (MKN-7): 6.46 µM | GI50 (St-4): 1.29 µM | GI50 [5]: 10.2 µM | GI50 [6]: 14.5 µM | GI50 (ACHN): 5.75 µM | GI50 (OVCAR-8): 15.8 µM | GI50 (SK-OV-3): 15.8 µM | GI50 (OVCAR-5): 10 µM | GI50 (OVCAR-3): 6.17 µM | GI50 (OVCAR-4): 15.5 µM | GI50 (DMS-114): 13.5 µM | GI50 (LOX IMVI): 2.82 µM | GI50 (A549): 4.9 µM | GI50 (DMS-273): 10.7 µM | GI50 (NCI-H460): 1.23 µM | GI50 (NCI-H226): 15.1 µM | GI50 (NCI-H522): 13.8 µM | GI50 (HCT-116): 10.7 µM | GI50 (NCI-H23): 6.61 µM | GI50 (HCT-15): 13.8 µM | GI50 (KM12): 4.79 µM | GI50 (HT-29): 15.5 µM | GI50 (SNB-78): 12.9 µM | GI50 [7]: 0.891 µM | GI50 (SF-539): 10 µM | GI50 (SNB-75): 5.89 µM | GI50 (SF-295): 6.61 µM | GI50 (U-251): 11.7 µM | GI50 (SF-268): 12.6 µM | GI50 (MCF7): 12.3 µM | GI50 (MDA-MB-231): 2.95 µM | GI50 [8]: 4.57 µM | GI50 [9]: 14.1 µM | GI50 [10]: 0.224 µM | logP [11]: 5 | Ki [12]: 0.093 µM | Ki [13]: 0.0041 µM

CC1(C)CC[C@@H]2CC(=O)O[C@@H](CO)CC(=O)O[C@@H]3C[C@@H](CCCCc4c(Br)cc(Br)c(O)c4Br)O[C@@]1(C3)O2
viability at 1 µM [1]: 40% | viability at 0.1 µM [2]: 40% | Activity (Human gammaherpesvirus 4 [3]): 1.9% | Activity (Human gammaherpesvirus 4 [4]): 1.9% | GI50 (PC-3): 13.2 µM | GI50 (DU-145): 17 µM | GI50 (MKN-74): 21.9 µM | GI50 (MKN-28): 18.2 µM | GI50 (MKN-45): 11.5 µM | GI50 (MKN-7): 20.9 µM | GI50 (St-4): 3.09 µM | GI50 [5]: 14.8 µM | GI50 [6]: 21.9 µM | GI50 (ACHN): 16.2 µM | GI50 (OVCAR-8): 17.4 µM | GI50 (SK-OV-3): 32.4 µM | GI50 (OVCAR-5): 18.6 µM | GI50 (OVCAR-3): 15.5 µM | GI50 (OVCAR-4): 20.9 µM | GI50 (DMS-114): 25.7 µM | GI50 (LOX IMVI): 11.7 µM | GI50 (A549): 12.6 µM | GI50 (DMS-273): 18.2 µM | GI50 (NCI-H460): 3.24 µM | GI50 (NCI-H226): 16.2 µM | GI50 (NCI-H522): 20.4 µM | GI50 (HCT-116): 17.8 µM | GI50 (NCI-H23): 14.1 µM | GI50 (HCT-15): 18.2 µM | GI50 (KM12): 16.6 µM | GI50 (HT-29): 16.6 µM | GI50 (SNB-78): 47.9 µM | GI50 [7]: 7.59 µM | GI50 (SF-539): 13.5 µM | GI50 (SNB-75): 26.3 µM | GI50 (SF-295): 13.2 µM | GI50 (U-251): 16.2 µM | GI50 (SF-268): 20.9 µM | GI50 (MCF7): 19.5 µM | GI50 (MDA-MB-231): 12 µM | GI50 [8]: 21.4 µM | GI50 [9]: 22.9 µM | GI50 [10]: 0.871 µM | logP [11]: 5.5 | Ki [12]: 0.079 µM | Ki [13]: 0.0069 µM
